{"source": "ChEMBL document CHEMBL4270576", "about": "“Discovery of a benzenesulfonamide-based dual inhibitor of microsomal prostaglandin E2 synthase-1 and 5-lipoxygenase that favorably modulates lipid mediator biosynthesis in inflammation” (Eur J Med Chem, 2018)", "target": "T1, Polyunsaturated fatty acid lipoxygenase ALOX12 (Homo sapiens) (UniProt P18054)", "T1 sequence (whole entry)": "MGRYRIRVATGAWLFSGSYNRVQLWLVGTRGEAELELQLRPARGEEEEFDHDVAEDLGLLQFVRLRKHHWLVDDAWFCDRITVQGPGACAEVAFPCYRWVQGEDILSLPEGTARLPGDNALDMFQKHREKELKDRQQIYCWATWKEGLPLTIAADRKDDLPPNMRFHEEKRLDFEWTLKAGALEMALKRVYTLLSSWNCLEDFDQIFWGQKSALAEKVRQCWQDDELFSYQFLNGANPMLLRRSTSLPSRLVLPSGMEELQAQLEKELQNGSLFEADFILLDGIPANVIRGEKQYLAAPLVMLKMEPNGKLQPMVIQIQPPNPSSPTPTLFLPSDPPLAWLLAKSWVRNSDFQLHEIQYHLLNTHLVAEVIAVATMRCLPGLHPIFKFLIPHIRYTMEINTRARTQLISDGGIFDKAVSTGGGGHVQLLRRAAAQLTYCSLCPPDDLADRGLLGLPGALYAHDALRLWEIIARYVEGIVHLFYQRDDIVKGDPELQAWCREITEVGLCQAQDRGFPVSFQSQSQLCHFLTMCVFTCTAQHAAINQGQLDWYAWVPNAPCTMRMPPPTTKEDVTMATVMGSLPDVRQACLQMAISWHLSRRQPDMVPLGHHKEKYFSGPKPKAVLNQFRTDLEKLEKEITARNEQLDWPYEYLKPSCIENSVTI", "assay": "Modulation of 12-LO-mediated 12-HEPE level in human M2 macrophages derived from IL4-polarized human monocyte derived macrophages at 3 uM preincubated for 15 mins followed by Escherichia coli (O6:K2:H1) challenge for 90 mins by LC-MS/MS analysis", "method_in_brief": "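Monocytes differentiated 6 days with M-CSF (20 ng/ml), then polarized 48 h with IL-4 20 ng/ml (M2). Cells (2 × 10^6) in PBS/1 mM CaCl2 pre-incubated 15 min at 37 °C with 3 µM compound or 0.1% DMSO, then challenged with E. coli O6:K2:H1 (1:50) for 90 min. Lipid mediators extracted by SPE with deuterated internal standards and quantified by UPLC-MS/MS as % of vehicle.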", "data": [{"smiles": "O=C(O)c1ccc(N(Cc2cccc(OCc3ccccc3)c2)S(=O)(=O)c2ccc(-c3ccccc3)cc2)cc1", "values": [{"measurement": "Activity", "value": 140, "unit": "%"}]}]}
